Test system: MS2 coat protein
Assay: apparent Kd, MS2 coat protein; higher = weaker binding; RNA-MaP array; FMN 200 µM where present
Method in brief: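 Stalled E. coli RNA polymerase produced the designs on Illumina sequencing-chip clusters. SNAP-549-labelled MS2 coat protein was added from 0.7 or 1.5 nM, doubling to 3 µM, without and then with constant ligand, in 100 mM Tris-HCl pH 7.5, 80 mM KCl, 4 mM MgCl2, BSA, DTT, yeast tRNA and Tween-20. The apparent Kd is the median of filtered per-cluster fits of green signal normalised to red-channel RNA signal and control-cluster median Fmax.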

[1] = designed as: OFF switch for flavin mononucleotide, no ligand
[2] = ligand present: flavin mononucleotide, designed as: OFF switch for flavin mononucleotide
[3] = designed as: ON switch for flavin mononucleotide, no ligand
[4] = ligand present: flavin mononucleotide, designed as: ON switch for flavin mononucleotide

Row | Sequence | apparent Kd [1] | apparent Kd [2] | apparent Kd [3] | apparent Kd [4]
1 | CGUAUGUCAGGAUAUGCGUAAACCGGUCAGGGCGAGCGGCAGCAGAAGGGACAUGAGGAUCACCCAUGUUCGGG | 46.7 nM | 46.6 nM |  | 
2 | AGGACCAAAACAUCUACAUGAGGAUCACCCAUGUAUCGUAUGCAGGAUAUCCAUGGGUGGGCAGAGGAGAAGGGCAUUAAAAGA |  |  | 61.6 nM | 124 nM
3 | AAAAAACAUGAGGAUCACCCAUGUCAGGAUAUCGUGCAGAAAAAAAAAAAAAACUGCACGAGAAGGGACAUGAA | 236 nM | 192 nM |  | 
4 | UGUGCGUAUGUGAGGAUAUGCUGGUCCUUGGAUCGGCAGAAGGCACAUGAGGAUCACCCAUGUGGUGUCGUUCU | 389 nM | 24.8 nM |  | 
5 | CCACUGUCAGGAUAUCGUGCAUAAGCGUUUACAUUUAUGUGCGAGAAGGGACAUGAGGAUCACCCAUGUAAACG | 417 nM | 653 nM |  | 
6 | AGCUGUGGCCGAGGAUAUCUAACCUUCAUAACCGAAAUAUAAUCGGACAUGAGGAUCACCCAUGUAGAGAAGGCGGUCUCAGCA | 18.2 nM | 191 nM |  | 
7 | GUAGCAUUGAGAGGAUAUCCAUACCGGAAACGGACAUGAGGAUCACCCAUGUGGCGAAAGCCAUGGGAGAAGGCUCUAUGUUAC |  |  | 11.1 nM | 4.96 nM
8 | AAUCAACGAAUACCAGGGCAUUAAUGAGAAGGCCAAUCACAUGAGGAUCACCCAUGUACGAGAGUGGAGGAUAUCAGUGGGCCG |  |  | 111 nM | 11.3 nM
9 | GUACUGUAGUGAGGAUAUACGAGAUCGAUAGAUCGGCGAUCCAUUAAUACAUGAGGAUCACCCAUGUAGAAGGCACUUCAGUAC | 6.25 nM | 78.4 nM |  | 
10 | GGGCUGUCAGGAUAUAGUUCGAGUUCGGAAAUGAGCUUGAGCUAGAAGGGACAUGAGGAUCACCCAUGUGGCCC | 31.1 nM | 34.2 nM |  | 
11 | GCUGUCGCUUGAGGAUAUGGUCAGCUUUGCUGACCAGAAGGCAUGUCAAUAGACAUGAGGAUCACCCAUGUAGUAAGGGCGGCU |  |  | 339 nM | 122 nM
12 | GACUCUAAGUUUGUCAGUUAGAGAGAGGAUAUGGAAAACUUGACAUGAGGAUCACCCAUGUAUAAUCAGAAGGCUCGAGUACGA |  |  | 12.9 nM | 8.91 nM
13 | AUUUUGUGAGGAUAUGUGGCUUCGAUCGUGAAAACGAGGCUACAGAAGGCACAUGAGGAUCACCCAUGUUCCUA | 20.5 nM | 169 nM |  | 
14 | CAUGAUUGGGAAGGAUAUUGACCUAGUUAGUGCCGAGAAGGUCCCUUUCACAUGAGGAUCACCCAUGUGAGACUGGUGUUCGAG | 26.5 nM | 50.4 nM |  | 
15 | AAAUCAGCAGGAUAUGCGAUGUUGUGCUAGAUAGCGGGACCACAUGAGGAUCACCCAUGUAGAAGGGCUGGAUA | 57.5 nM | 29.5 nM |  | 
16 | UGGUACUAGGGAGGAUAUGGGAAGAUACAUGAGGAUCACCCAUGUUUUAGAAUGCCGAGAGGCAACUAGAAGGCCCUAGUACCU |  |  | 1110 nM | 74.5 nM
17 | AGCUAGUCAGGAUAUACGAACACCUCAAAAGAGGUGAAGGGACAUGAGGAUCACCCAUGUAGAAGGGACUAGCA | 33.1 nM | 112 nM |  | 
18 | CCUCAGUUAGGAUAUUACUAAUCACUAACCGGGCAACUGGGUAAGAAGGAACAUGAGGAUCACCCAUGUUACGU | 22.1 nM | 22.2 nM |  | 
19 | UCAUAUUUACAAGGAUAUCAAUUAUUUAUACAUCCUACAUGAGGAUCACCCAUGUUAAUAUAUUUUGAGAAGGUGUAUUGUCGG |  |  | 32.1 nM | 31.2 nM
20 | GGAAAAUGAGGAUAUACAUGUUUGAUACCUCUACGCCCGCAACAUGAGGAUCACCCAUGUAGAAGGCAUGAAAA | 15.4 nM | 44.2 nM |  | 
21 | UGUUGUAUUACAGGAUAUCUAUGAUUUUGAUUUAGAGAAGGGUAUUCACAUGAGGAUCACCCAUGUAUAUACGAGGAAGUUGUG |  |  | 51.2 nM | 54.4 nM

Row | Sequence | apparent Kd [1] | apparent Kd [2] | apparent Kd [3] | apparent Kd [4]
22 | AAGUCGCGGUCAGGAUAUCAGAAACAAAUUGACUGAGAAGGGAUGGCACAUGAGGAUCACCCAUGUCGUCGUCGCAGUGGGUGA | 116 nM | 155 nM |  | 
23 | AAGUAGAUCCGAGGAUAUACAAUCCGGAAACGGUACAUGAGGAUCACCCAUGUAGAAGGCGGAUCUACAGGUACUAAAGUACCA | 6.5 nM | 8.32 nM |  | 
24 | GUCAGCUCGUGAGGAUAUACAUGUGCUGGAUACAGCACUAUUGUGUUCACAUGAGGAUCACCCAUGUAGAAGGCACGAGCUGAU | 17.7 nM | 87.3 nM |  | 
25 | AUCAGCUCGUCAGGAUAUACGUCACUGCGUCAGCAGUGUGGUAAGAUCACAUGAGGAUCACCCAUGUAGAAGGGACGAUCUGAU | 12.8 nM | 309 nM |  | 
26 | AAGAAGUCAGGAUAUGCAUGGCGGGACUUGCGUCGUGGCGUGCAGAAGGGACAUGAGGAUCACCCAUGUGGAGC | 107 nM | 161 nM |  | 
27 | CUGUGACGGUGCGCAAGUGGACGUAGAAGGGUCACAUGAGGAUCACCCAUGUGGGCCUGCUAUUGACAGGAUAUACGUUCGUAC | 5.28 nM | 5 nM |  | 
28 | GCGAAUAACGAGGAUAUCGUAUCGGAAACGAUACGAGAAGGUGUAACAUGAGGAUCACCCAUGUUCCUCAACGC | 37.5 nM | 36.4 nM |  | 
29 | CCUCAGUAAGGAUAUCAGCUUAUAGAGUUGGUAAUGAGAGCUGAGAAGGUACAUGAGGAUCACCCAUGUUAGUU | 21.8 nM | 57.3 nM |  | 
30 | UAUAAGAACGAAGGAUAUGGUUACAUGAGGAUCACCCAUGUAUUAAUAUUGAUCUAUUUUUAUAACCAGAAGGUCGAGAGUAAA | 27.4 nM | 39.7 nM |  | 
31 | CGUGACGACAUAGGAUAUUGAUACAUGAGGAUCACCCAUGUCACCCAUUUAUAUAUUAGUGAUGACAAGAAGGAUGUGGUCACG |  |  | 33.3 nM | 7.13 nM
32 | GCUGACGAUGUAGGAUAUCUCGACGAUAAGUCGAGAGAAGGACAUGAGGAUCACCCAUGUAAAACUCCGUCAGCGAGGAAACUC | 16.3 nM | 17.8 nM |  | 
33 | GUCAGCUCGUGAGGAUAUACAACACUGCAUCGGCAGUGUAUUAAGAUCACAUGAGGAUCACCCAUGUAGAAGGCACGAGCUGAU | 13 nM | 246 nM |  | 
34 | UAUUUUAACUAAGGAUAUCUGUAUUAUGUUGAAACAUGAGGAUCACCCAUGUUCAUGAUAUUAUAGGAGAAGGUAGAUGAAUAA |  |  | 6.75 nM | 6.01 nM
35 | GUGAGUGAUAGAGGAUAUAUAGAGAGAGAGAGAAUAGAAGGCUAAACAUACAUGAACAUGAGGAUCACCCAUGUCACCCAUGUU |  |  | 37.6 nM | 42.2 nM
36 | UAUGUAUUCGUAGGAUAUCCGUCGCCACCGUGUGGAGAAGGACGAACAUGAGGAUCACCCAUGUAUCAUGGUGUAGACACUUUU | 98.4 nM | 154 nM |  | 
37 | UAUGAUUGAGGAUAUUGUACUGCUGACAUGAGGAUCACCCAUGUAUGCUAACUCGGCCGUCGAGAAGGCAAUUAUG | 141 nM | 51 nM |  | 
38 | UUUUUGAAGCUUCGUCAAUACAGUUAGGAUAUGAGAGACAUGAGGAUCACCCAUGUGCAUGUUGAUUAGAAGGAACAACUAUCU | 14.2 nM | 12.7 nM |  | 
39 | GGAUAGGACAGAGGAUAUACGUGCUAGAGAUACUAGCAAAAUUUCCUCACAUGAGGAUCACCCAUGUAGAAGGCCGUCCUAUCG | 6.02 nM | 19.7 nM |  | 
40 | GCUUGAGCAGGAUAUACAAGCUUGAGCUGAAAAGUUCGAGUACAUGAGGAUCACCCAUGUAGAAGGGUUCGAGU | 27.5 nM | 32.3 nM |  | 
41 | AUACCUUAUGAGAAGGCGGUCAUGAAACAUGAUCGAGGAUAUCAUGUAAACAUGAGGAUCACCCAUGUAUGGGUAUUAUGGUAG |  |  | 61.8 nM | 12.3 nM
42 | CCACCCUGAGGAUAUCCACCCUCAUACAUGAGGAUCACCCAUGUUCAUCCCUGAGUACCCGGAGAAGGCAGAUUUC | 87.7 nM | 57.9 nM |  | 

Source: the EternaBench riboswitch data
